Bioassay records deposited in PubChem by several laboratories.
An excerpt weighted towards active compounds, which were near 4.1% of everything screened.
HCV NS3 hel inh – inhibitors of HCV NS3 helicase, primary screen, biochemical, Cy5 molecular beacon fluorescence; 290,000 compounds, 0.56% hits; inhibition, % at 10.9 µM; Hepatitis C virus NS3 helicase; NS3 helicase DNA unwinding;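 active means inhibition above the mean of all tested compounds plus 3 SD, set per campaign, cut at about 35% in these data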;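 further: 0% = DMSO wells and 100% = thioflavine S control wells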
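test system = hepatitis C virus NS3 helicase domain fragment enzyme | reagent = annealed dual-labelled DNA beacon duplex, ATP-started | times = 1 h at 25 °C | detection = Cy5 fluorescence, 0 and 60 min reads | read-out basis = percent inhibition from t60/t0 fluorescence ratio | control set = DMSO and thioflavine S | replication = one well per compound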
MEKK2 WT-MEK5 – modulators of MEK5 binding to wildtype MEKK2, primary screen, biochemical, multiplex bead flow cytometry, Alexa488-MEK5 | Mitogen-activated protein kinase kinase kinase 2 (Homo sapiens), Q9Y2U5 | Alexa488-MEK5 binding to MEKK2 WT; actives lie on both sides | binding response (% of control), % at 10 µM | 290,000 compounds, 1.1% hits | AID 1531, 2009; in the data active means binding response below about 67% or above about 130%
MEKK3 PB1 HTS – modulators of MEKK3-MEK5 PB1 binding, primary screen, biochemical, wildtype MEKK3, multiplex bead flow cytometry, Alexa488-MEK5; Mitogen-activated protein kinase kinase kinase 3 (Homo sapiens), Q99759; bead-based flow cytometry, Alexa488-MEK5 binding to MEKK3; actives lie on both sides; 0 = blocked by unlabeled MEK5, 100 = vehicle; binding response (% of control), % at 10 µM; 290,000 compounds, 1.4% hits;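 active means binding response more than 3 SD above or below the average of its plate-row segment, actives on both sides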;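 further: Alexa488 bead fluorescence after subtracting the streptavidin-only scavenger bead signal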
Target sequence (Q99759 whole entry, looked up): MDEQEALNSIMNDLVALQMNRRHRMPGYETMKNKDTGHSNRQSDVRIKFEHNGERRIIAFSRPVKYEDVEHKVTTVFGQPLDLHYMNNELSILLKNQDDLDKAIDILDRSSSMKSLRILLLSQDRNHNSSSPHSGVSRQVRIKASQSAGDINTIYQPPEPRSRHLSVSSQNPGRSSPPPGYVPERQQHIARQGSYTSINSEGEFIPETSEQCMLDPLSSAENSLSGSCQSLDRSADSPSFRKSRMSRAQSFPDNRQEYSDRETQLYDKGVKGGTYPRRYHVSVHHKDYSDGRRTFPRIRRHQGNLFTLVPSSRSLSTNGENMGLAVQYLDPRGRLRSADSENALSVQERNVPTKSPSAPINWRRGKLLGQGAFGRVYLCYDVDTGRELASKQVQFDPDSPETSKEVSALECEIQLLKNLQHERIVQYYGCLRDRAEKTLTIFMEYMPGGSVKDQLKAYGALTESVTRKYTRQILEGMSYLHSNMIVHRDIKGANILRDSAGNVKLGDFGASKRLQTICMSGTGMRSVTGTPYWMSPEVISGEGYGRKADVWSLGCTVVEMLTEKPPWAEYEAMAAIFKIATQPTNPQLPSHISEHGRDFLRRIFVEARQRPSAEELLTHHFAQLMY
MEKK2mut PB1 HTS – MEK5 binding signal on mutant MEKK2 PB1, primary screen, biochemical, multiplex bead flow cytometry, Alexa488-MEK5; Alexa488-MEK5 binding to MEKK2 mutant; percent response, % at 10 µM; 290,000 compounds, 0.35% hits; AID 1530, 2009; in the data active means percent response above about 24%, passing the limit was not always enough
T cruzi inh – inhibitors of intracellular T. cruzi growth, primary screen, luminescence, NIH3T3 host cells | 300,000 compounds, 1.4% hits | T. cruzi beta-gal in NIH3T3, 90 h | AID 1885, 2009 | inhibition, % (test concentration not listed);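 active means mean inhibition across valid replicates above about 55%, limit read from the data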;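 further: signal also drops with host cell toxicity which is not excluded here; 0% = plate median of DMSO wells and 100% = zero luminescence signal; higher percent means less beta-gal luminescence so fewer parasites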
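System: NIH/3T3 fibroblasts plus reporter T. cruzi. Medium: DMEM plus 2% FBS. Probe or stimulus: 5000 reporter trypomastigotes per well. Compound: single 50 nL compound addition per well in DMSO. Incubation: co-culture of at least 90 h after 3 h attachment. Detection: GalScreen β-gal luminescence, detergent lysis, 60 min. Evaluation: parasite load inhibition, %.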
DNA FID counter – compounds displacing fluorescent DNA intercalator, primary screen, artefact control for HCV NS3 helicase inhibitor project, biochemical, FID fluorescence. inhibition, % at 7.9 µM. AID 1845, 2009. DNA fluorescent intercalator displacement. 290,000 compounds, 0.17% hits; in the data active means inhibition above about 37%;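 further: 0% = vehicle and 100% = reference compound; higher means more ethidium bromide displaced from hairpin DNA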
The depositor's hits bear a star; . = not tested or not shown; [ ] = another dose, or the depositor's remark.

SMILES | HCV NS3 hel inh | MEKK2 WT-MEK5 | MEKK3 PB1 HTS | MEKK2mut PB1 HTS | T cruzi inh | DNA FID counter
NC(=O)c1cn(C2OC(CO)C(O)C2O)c2ncnc(N)c12 (centres undefined) | -4.9 | 97.0 | 111.0 | 5.0 | 57.2* | 1.7
CCCOC(=O)c1ccc(-[n+]2c(-c3ccccc3)cc(-c3ccccc3)cc2-c2ccccc2)cc1 | . | . | . | . | 55.4* | .
CCN1C(=O)/C(=C\c2ccc([N+](=O)[O-])s2)C(=O)NC1=S | 31.4 | 96.0 | 102.0 | -3.0 | . | -11.0
O=C(O)c1ccc(-[n+]2c(-c3ccccc3)cc(-c3ccccc3)cc2-c2ccccc2)cc1 | . | . | . | . | 1.7 | .
O=C(CN1CC=C(c2ccccc2)CC1)NC(=O)NCc1ccco1 | 1.5 | 100.0 | 99.0 | 2.0 | 4.4 | -7.8
Oc1ccc2ccccc2c1CN1CC=C(c2ccccc2)CC1 | -5.7 | . | . | . | -74.7 | 0.4
Nc1ccccc1-[n+]1c(-c2ccccc2)cc(-c2ccccc2)cc1-c1ccccc1 | -40.2 | 89.0 | 69.0 | -9.0 | 61.0* | 21.5
CCCCCCn1c(O)c(C=Nc2ccccc2N2CCOCC2)c(=O)[nH]c1=S | -4.3 | 29.0* | 101.0 | 24.0 | -5.1 | -3.2
O=S(=O)(c1ccccc1)N1CCN2CCCC2C1 (centres undefined) | 5.4 | 100.0 | 97.0 | 0.0 | -6.1 | -0.5
CN1CCN(C(=O)COc2ccc(S(=O)(=O)Nc3ccc(F)cc3)cc2)CC1 | -7.0 | 102.0 | 96.0 | 1.0 | 66.3* | 12.0
COc1ccccc1CN1CCCC(C(=O)c2ccccc2SC)C1 (centres undefined) | -7.5 | 107.0 | 104.0 | 10.0 | 60.2* | 6.7
COc1cccc(CNCCc2cccc(F)c2)c1OC | -3.1 | 108.0 | 102.0 | 1.0 | 59.5* | -0.5
Cc1ccccc1CCNCc1cc2cccc(C)c2[nH]c1=O | -7.6 | 121.0 | 107.0 | 8.0 | 42.8 | 2.9
COc1ccc(CCNCc2cccn2C)cc1OC | 12.8 | 98.0 | 90.0 | 1.0 | 42.6 | 5.3
C1CC2NCCC3NCCC(N1)N32 (centres undefined) | -7.1 | 112.0 | 122.0 | 7.0 | -0.3 | -2.2
COc1ccc(CCNCc2c(OC)ccc3ccccc23)cc1 | -30.1 | 115.0 | 100.0 | 22.0 | 31.8 | 12.8
CC1(c2ccc(Cl)cc2Cl)OCC(Cn2cncn2)O1 (centres undefined) | -4.6 | 97.0 | 98.0 | -5.0 | -25.8 | -8.4
CCCC1COC(Cn2cncn2)(c2ccc(Cl)cc2Cl)O1 (centres undefined) | 4.0 | 106.0 | 103.0 | 1.0 | 65.5* | -20.6
COc1cc(CC(C)N)c(OC)cc1I (centres undefined) | . | 114.0 | 109.0 | 4.0 | -20.9 | .
Cc1cc([N+](=O)[O-])c2ccccc2[n+]1[O-] | 1.2 | 98.0 | 99.0 | 1.0 | 78.8* | -8.1
FC(F)(F)c1ccc(NC2=NCCCS2)cc1 | 0.5 | 113.0 | 111.0 | 10.0 | 31.6 | -4.8
Cc1cc(Br)c(NC(=O)CN2CC=C(c3ccccc3)CC2)c(Br)c1 | -8.3 | 111.0 | 106.0 | 0.0 | 72.4* | -10.8
Clc1ccc(CO/N=C(\Cn2ccnc2)c2ccc(Cl)cc2Cl)c(Cl)c1 | . | 121.0 | 104.0 | 6.0 | 67.8* | .
CCCCCCCCCOc1ccc2[nH]cc(CCN)c2c1 | -84.5 | 252.0* | 114.0 | 34.0* | . | 15.8
COc1ccc(OC)c(N2C(=O)NC(=O)/C(=C/c3ccc([N+](=O)[O-])s3)C2=O)c1 | 24.5 | 95.0 | 102.0 | -1.0 | 64.7* | -12.1
SMILES | HCV NS3 hel inh | MEKK2 WT-MEK5 | MEKK3 PB1 HTS | MEKK2mut PB1 HTS | T cruzi inh | DNA FID counter
CC1CCC(C(C)C)C(OC(=O)Cn2c(COc3ccccc3)[n+](C)c3ccccc32)C1 (centres undefined) | -53.1 | 133.0 | 69.0 | 1.0 | 73.0* | 25.5
Cc1ccc(CN2CCN(Cc3ccccc3)CC2)cc1 | -2.2 | 94.0 | 101.0 | -8.0 | 58.9* | 15.3
Oc1ccc2c3c1O[C@H]1c4oc5ccccc5c4C[C@@]4(O)[C@@H](C2)N(CC2CC2)CC[C@]314 | . | 121.0 | 106.0 | 8.0 | 12.6 | .
COc1ccccc1CCNC1CCCCCC1 | 4.8 | 109.0 | 103.0 | 4.0 | -13.6 | 5.0
CCCN(CC1CC1)CC(O)c1ccccc1 (centres undefined) | -6.2 | 102.0 | 103.0 | 2.0 | -5.8 | 0.1
Cc1nc(N2CCN(Cc3ccc4c(c3)OCO4)CC2)[nH]c(=O)c1C | 10.1 | 101.0 | 103.0 | -3.0 | 1.1 | -8.3
c1ccc(CN2CCN(Cc3ccc4ccccc4c3)CC2)cc1 | -41.0 | 107.0 | 99.0 | 6.0 | 37.8 | 24.6
COC(=O)C1=CO[C@@H](C)[C@H]2CN3CC[C@]4(C(=O)Nc5ccccc54)[C@@H]3C[C@H]12 | . | -8.0* | 95.0 | -4.0 | 6.3 | .
COc1ccc(-[n+]2c(-c3ccccc3)cc(-c3ccc(C)cc3)cc2-c2ccccc2)cc1 | -64.6 | 123.0 | 105.0 | 10.0 | 61.0* | 25.6
CCCCCSc1cc(OC)c(CCN)cc1OC | -75.3 | 127.0 | 107.0 | 14.0 | 12.7 | 39.3*
COc1ccc(-n2c(/C=C/c3cccc(F)c3)nc3ccccc3c2=O)c(OC)c1 | -11.2 | 93.0 | 102.0 | -4.0 | -10.4 | -12.5
COc1ccc(C(=O)O/N=C(/C(N)=O)P(=O)(OC(C)C)OC(C)C)cc1 | -6.0 | 101.0 | 95.0 | -3.0 | 9.6 | -5.0
C[n+]1c(-c2ccccc2)cc(CCCCc2cc(-c3ccccc3)[n+](C)c(-c3ccccc3)c2)cc1-c1ccccc1 | -48.4 | 9.0*[inhibitor] | 108.0 | 56.0* | . | 22.6
COc1ccc(-c2cc(-c3ccccc3)[n+](C)c(-c3ccccc3)c2)cc1 | -13.8 | 99.0 | 103.0 | -1.0 | 55.2* | 7.0
Cc1[nH]c2ccccc2c1C(=O)CN1CC=C(c2ccccc2)CC1 | -31.9 | 105.0 | 95.0 | 0.0 | 96.6* | 0.8
CCCCCCOc1ccc(CN2CCN(CCO)CC2)cc1 | -15.8 | 120.0 | 106.0 | 14.0 | 52.2 | 17.5
Cc1cc(OCC(=O)N2C[C@H]3C[C@@H](C2)c2cccc(=O)n2C3)c2c(C)cc(=O)oc2c1 | -5.3 | 99.0 | 101.0 | -1.0 | -8.7 | -6.2
COc1ccccc1CCNC1CCC(C(C)(C)C)CC1 (centres undefined) | -21.6 | 99.0 | 90.0 | -2.0 | 58.8* | 22.0
